# L major viab – Leishmania major promastigote growth inhibition, primary screen. Leishmania major promastigotes, resazurin fluorescence viability. inhibition, % at 10 µM. 200,000 compounds, 9% hits; in the data active = inhibition above about 50%;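 note: promastigotes grown with compound for 44 hours at 28 °C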
# TNAP act hiacc – TNAP activators at high phosphate acceptor level, primary screen, biochemical, luminescence, uHTS | Alkaline phosphatase, tissue-nonspecific isozyme (Homo sapiens), P05186 | purified TNAP, CDP-star luminescence, 1 M DEA, 30 min; active compounds read high; 0 = EDTA background, 1 = DMSO-only activity | activation factor at 20 µM | 200,000 tested, under 10 active | AID 1136, 2008;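 active = activation factor at least 2 at 20 µM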
# Target sequence (P05186 whole entry, looked up): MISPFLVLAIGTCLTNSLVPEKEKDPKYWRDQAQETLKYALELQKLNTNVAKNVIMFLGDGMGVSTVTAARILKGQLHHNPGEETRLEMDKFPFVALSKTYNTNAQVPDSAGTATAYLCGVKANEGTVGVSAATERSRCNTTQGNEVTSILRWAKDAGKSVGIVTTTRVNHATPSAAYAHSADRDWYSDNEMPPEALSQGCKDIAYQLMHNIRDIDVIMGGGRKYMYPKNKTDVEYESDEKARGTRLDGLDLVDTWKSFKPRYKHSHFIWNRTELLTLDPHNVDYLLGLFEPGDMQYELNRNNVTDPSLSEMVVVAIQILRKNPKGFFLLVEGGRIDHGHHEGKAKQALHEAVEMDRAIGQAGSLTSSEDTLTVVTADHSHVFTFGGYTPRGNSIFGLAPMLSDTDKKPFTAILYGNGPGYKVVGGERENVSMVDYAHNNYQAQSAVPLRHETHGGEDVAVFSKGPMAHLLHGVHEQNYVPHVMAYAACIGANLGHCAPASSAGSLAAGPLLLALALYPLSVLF
#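 Measured by: Luminescent substrate turnover signal | Test system: Human TNAP | Input: TNAP 1/800 final | Dosing: 20 µM single point | Schedule: 30 min, room temperature | Controls: EDTA wells as negative control, DMSO wells as positive control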
# HCT116 PTEN-null – growth suppression of PTEN-null HCT116, primary screen, cell-based, CellTiter-Glo | AID 827, 2007 | 140,000 compounds, 1.2% hits | viability, % at 10 µM | HCT116 PTEN-null viability, 60 h; active compounds read low;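 active = viability at or below a set limit, 4 SD under the median of all tested compounds, cut at about 3.7% in these data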;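 note: PTEN knockout HCT116 line with beta catenin targeted HCT116 as companion control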
# HCT116 bCat-KO – primary screen for growth suppressors in beta-catenin knockout HCT116 cells (colon tumor, human); AID 818, 2007; 140,000 compounds, 1.5% hits; viability, % at 10 µM; HCT116 beta-catenin knockout viability, CellTiter-Glo, 60 h; active compounds read low;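 active = viability at or under a set limit, the compound median less 4 SD, cut at about 6% in these data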;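 note: 0% = Hyamine 1622 control at 20 µM and 100% = untreated cell control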
# TNAP inh hiacc – human TNAP enzyme inhibitors, primary screen, biochemical, luminescent, high phosphate acceptor level, uHTS. inhibition, % at 20 µM. Alkaline phosphatase, tissue-nonspecific isozyme (Homo sapiens), P05186. purified TNAP, CDP-star luminescence, 1 M DEA. 200,000 compounds, 0.03% hits. AID 1135, 2008;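 active = over 50% inhibition of tissue-nonspecific alkaline phosphatase at 20 µM in the single-dose screen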;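 note: plate controls were DMSO wells for no effect and EDTA-quenched wells as full inhibition for full effect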
# TNAP inh noacc – human TNAP enzyme inhibitors, primary screen, biochemical, luminescent, no phosphate acceptor, uHTS; inhibition, % at 20 µM; purified TNAP, CDP-star luminescence, 30 min; Alkaline phosphatase, tissue-nonspecific isozyme (Homo sapiens), P05186; 200,000 compounds, 0.26% hits;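 active = tissue-nonspecific alkaline phosphatase inhibition above about 50% at 20 µM in the single-dose screen, limit read from the data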;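 note: 0% = DMSO negative control and 100% = EDTA positive control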
# Starred values were filed as active, the others as inactive; nt = not tested or not shown. Most compounds without a hit are left out; they make up all but 9.6% or so of the library.
SMILES,L major viab,TNAP act hiacc,HCT116 PTEN-null,HCT116 bCat-KO,TNAP inh hiacc,TNAP inh noacc
O=C(N/N=C/c1cccc(Oc2ccccc2)c1)c1cccc(Br)c1,95.0*,1,77.2,89.6,-2.3,-20.8
Cc1cccc(NC(=S)N(CCN(C)C)Cc2cc3cccc(C)c3[nH]c2=O)c1,95.2*,1,69.6,65.7,-2.4,-12.7
O=c1cc(CNc2ccc(Br)cc2)nc2sccn12,70.7*,1,82.8,86.5,0.0,-18.1
COc1ccccc1-c1cc(C(=O)N/N=C/c2cccs2)c2ccccc2n1,50.9*,1,69.5,68.0,3.3,-9.9
CCOC(=O)C(C(=O)Nc1nc2ccccc2s1)C1CCCCC1 (stereo unspecified),85.5*,1.1,73.8,73.8,-8.6,-3.7
O=C(CCn1c(=O)c2ccccc2n(CC(=O)NC2CCCC2)c1=O)NCc1ccco1,100.0*,1,119.0,99.4,-4.5,-2.4
Cn1c(=O)c2c(nc(CN3CCc4ccccc4C3)n2Cc2ccccc2F)n(C)c1=O,61.2*,1,44.4,43.3,4.7,2.2
O=C(c1ccc(Cn2c(=S)[nH]c3ccc(Br)cc3c2=O)cc1)N1CCN(C2CCCCC2)CC1,26.7,1,nt,nt,0.8,-4.7
OCC(O)CN1CCN(c2ccccc2)CC1 (stereo unspecified),-2.6,1.1,100.3,104.3,-7.3,-14.8
C/C(=N\Nc1cccc(Cl)c1)c1ccncc1,30.7,1,nt,nt,-1.0,-3.7
COc1ccc(N=C(NN)c2ccc3ccccc3n2)cc1,1.5,1,54.8,44.2,4.1,-10.6
O=C(Nc1ccccc1)c1ccc(Nc2c([N+](=O)[O-])cc([N+](=O)[O-])c3ccccc23)cc1,78.3*,0.8,46.2,45.3,15.2,-1.0
CCOc1cc(CNc2ccc(N3CCCC3)cc2)cc(Cl)c1OC,8.1,0.9,63.0,49.8,8.8,14.9
COc1ccc(CCN(C)S(=O)(=O)c2ccc(Cl)nc2)cc1OC,-4.8,1.1,nt,nt,-5.7,-7.5
O=C(c1ccc(F)cc1)N(C(=O)c1ccc(F)cc1)c1ncccn1,15.2,1,nt,nt,-4.6,3.0
CCSc1nnc(NC(=O)CSc2nnc(CNC(=O)c3ccccc3F)o2)s1,85.0*,1,90.0,88.5,-1.6,-0.4
CC(C)(C)NC(=O)CN(C(=O)Cn1nnc(-c2ccc(Cl)cc2)n1)C1CCN(Cc2ccccc2)CC1,9.4,1,27.8,1.6*,-1.9,-3.9
Cc1ccccc1NC(=S)N(CCN1CCOCC1)Cc1ccccc1F,16.5,1.1,nt,nt,-5.9,-16.9
CSc1cccc(NC(=S)N2CCCN(Cc3ccccc3F)C2)c1,75.8*,1.1,nt,nt,-7.3,-8.1
Cc1cc(C)n(-c2nc3sc4c(c3c(=O)[nH]2)CCCC4)n1,99.2*,1,2.6*,4.7*,-0.8,-6.4
CCN(c1cccc(C)c1)S(=O)(=O)c1ccc2c3c(cccc13)C(=O)N2,98.9*,1,94.3,77.3,0.1,0.5
CCOc1cc(C2Nc3cccc4cccc(c34)N2)ccc1O,9.2,0.8,93.7,88.7,15.9,0.0
CN1CCN(CCCN2c3ccccc3Sc3ccc(C(F)(F)F)cc32)CC1,85.5*,1,1.5*,1.7*,-1.8,-6.0
CCc1nc2ccccc2n1Cc1ccccc1F,12.7,1,nt,nt,0.3,-2.0
COc1cc(C(C[N+](=O)[O-])c2c(N)n(C)c(=O)n(C)c2=O)ccc1O (stereo unspecified),72.7*,0.8,nt,nt,21.9,8.7
SMILES,L major viab,TNAP act hiacc,HCT116 PTEN-null,HCT116 bCat-KO,TNAP inh hiacc,TNAP inh noacc
C/C(=N\NC(=O)c1cccc(N/N=C(\C)c2cc(O)ccc2O)c1)c1cc(O)ccc1O,4.5,1,nt,nt,0.7,75.9*
CCn1c(SCC(=O)c2ccc(Br)cc2)nnc1C(C)NC(=O)Cc1ccc(OC)cc1 (stereo unspecified),-6.3,1,84.2,86.2,0.9,-1.1
CN1CCN(C(=O)c2cnn3c(C(F)(F)F)cc(-c4cccs4)nc23)CC1,1.1,1,97.5,96.3,-4.6,-9.7
Cc1ccc2nc(Cl)c3cc(C(=O)NCCCN4CCCC4)sc3c2c1,100.7*,1.1,nt,nt,-5.4,-7.3
Fc1ccc(Nc2ccnc(Nc3ccc(F)cc3)n2)cc1,94.7*,1,56.0,54.4,-4.1,-2.7
CCN1CCc2c(sc(NC(=O)c3ccc(S(=O)(=O)N4CCOCC4)cc3)c2C(N)=O)C1,1.4,0.9,82.2,85.3,6.4,-4.6
O=C(/C=C/c1cccc([N+](=O)[O-])c1)c1cccs1,89.2*,1,1.5*,2.2*,3.2,-10.2
CNC(=O)N(C1=NCCCCC1)c1ccc(Br)cc1,-3.9,1,101.3,94.5,-4.5,-9.7
COc1ccccc1/C=C/C1=NC(=C\C=C/c2ccccc2)/C(=O)O1,68.8*,1,90.7,97.9,1.2,15.7
CC[C@H](C)[C@@H](C(=O)N1CCNCC1)n1cc([C@@H](N)CO)nn1,-4.3,1.1,nt,nt,-7.1,-11.0
COC(=O)c1ccc(NC(=O)C(=O)N2CCN(C(=S)Nc3cccc(OC)c3)CC2)cc1,71.6*,1,102.0,96.1,0.1,-8.4
CCn1cc(CNCc2ccc(OCC(O)CN(C)Cc3ccccc3)cc2)cn1 (stereo unspecified),88.0*,1.1,nt,nt,-8.1,-12.1
c1ccc(-c2ccc(-n3ccnc3)cc2)cc1,4.7,1,73.1,77.3,-3.8,-19.6
O=C(COc1cccc(Br)c1)NN=C1c2ccccc2-c2ccccc21,-2.6,1,55.1,68.2,3.3,-6.2
Cc1ccc(Cn2cc(SCC(N)=O)c3ccccc32)cc1,-1.3,1,nt,nt,-3.6,-0.5
O=C(Nc1cccc(Cl)c1)NC1CC2CCC(C1)N2Cc1cccs1 (stereo unspecified),9.5,1.1,nt,nt,-9.0,-13.3
CCN(CC)S(=O)(=O)c1ccc2c(c1)nc(CCC(=O)Nc1cccc(C(F)(F)F)c1)n2CC,38.2,1.1,69.7,72.3,-9.8,-15.4
CCCN1CNC(=S)N(Cc2ccccc2)C1,-2.4,1,95.8,93.0,-0.3,-4.1
CCC(C)NCCOCCOc1ccc(Cl)cc1Br (stereo unspecified),96.1*,1,nt,nt,-3.6,-4.6
Cc1cc2cc(CCNC(=O)C3c4ccccc4Oc4ccccc43)c(=O)[nH]c2cc1C,-7.8,1,31.8,37.4,-2.1,-12.7
COc1ccccc1C(=O)N1CCN(Cc2cn[nH]c2-c2ccc(F)cc2F)CC1,-4.5,1,nt,nt,4.3,85.6*
